According to ChEMBL document CHEMBL4699414, “Hit-to-lead optimization of novel benzimidazole phenylacetamides as broad spectrum trypanosomacides” (RSC Med Chem, 2020):

How the values were obtained:
[1] = Cytotoxicity against human HEK293 cells assessed as reduction in cell viability measured after 48 hrs by resazurin assay; assay type: cell-based
Summary of the method: (§1)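 HEK293 cells from ATCC; Alamar Blue viability read-out run per earlier method.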

[2] = Lipophilicity, logP of the compound; assay type: physicochemical; conditions: octanol/water
Trypanosoma cruzi [3] = assay: (§2) Antitrypanosomal activity against recombinant Trypanosoma cruzi intracellular amastigotes expressing beta-galactosidase infected in mouse NIH/3T3 cells assessed as parasite growth inhibition incubated for 4 days by resorufin-beta-D-galactopiranoside substrate based fluorescence assay; assay type: functional, organism-based; conditions: NIH3T3, 96 h
[4] = Selectivity index, ratio of CC50 for human HEK293 cells assessed as reduction in cell viability measured after 48 hrs by resazurin assay to IC50 for Trypanosoma brucei brucei Lister 427 […] assessed as parasite growth inhibition measured after 48 hrs by alamar blue assay; assay type: toxicity, cell-based; conditions: read-out: Ratio CC50/IC50
[5] = Selectivity index, ratio of CC50 for rat H9c2 cells assessed as reduction in cell viability to IC50 for Trypanosoma cruzi infected in rat H9c2 infected with trypomastigotes from parasite-infected monkey LLC-MK2 cells measured after 72 hrs by DRAQ5 DNA dye based microscopic imaging analysis; assay type: toxicity; conditions: read-out: Ratio CC50/IC50
[6] = Cytotoxicity against rat H9c2 cells assessed as reduction in cell viability; assay type: cell-based
[7] = as §2, with “Selectivity index, ratio of CC50 for mouse NIH/3T3 cells to IC50 for” for “Antitrypanosomal activity against”; assay type: toxicity, cell-based; conditions: time 4 day, read-out: Ratio CC50/IC50
[8] = Cytotoxicity against human HepG2 cells assessed as reduction in cell viability measured after 48 hrs by CellTiter-Glo assay; assay type: cell-based
Summary of the method: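 HepG2 human hepatoma cells from GSK Biological Reagents and Assay Development (Stevenage, UK); viability read-out per earlier method.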

[9] = test system: Trypanosoma brucei brucei; assay: Antitrypanosomal activity against Trypanosoma brucei brucei Lister 427 assessed as parasite growth inhibition measured after 48 hrs by alamar blue assay; conditions: Lister 427, 48 h
HEK293 = assay: Cytotoxicity against human HEK293 cells assessed as reduction in cell viability measured after 48 hrs by resazurin assay relative to control; assay type: cell-based; conditions: hek293, 48 h; summary of the method: as §1
Trypanosoma cruzi [10] = assay: Antitrypanosomal activity against Trypanosoma cruzi infected in rat H9c2 infected with trypomastigotes from parasite-infected monkey LLC-MK2 cells measured after 72 hrs by DRAQ5 DNA dye based microscopic imaging analysis; assay type: functional, organism-based; conditions: H9c2, 72 h

Row | Structure (SMILES) | CC50 at 48 h [1] [µM] | logP [2] | IC50 (Trypanosoma cruzi [3]) [µM] | selectivity ratio at 48 h [4] | selectivity ratio at 72 h [5] | CC50 [6] [µM] | selectivity ratio at 96 h [7] | CC50 at 48 h [8] [µM] | IC50 [9] [µM] | Activity (HEK293) [µM] | IC50 (Trypanosoma cruzi [10]) [µM]
1 | CCCn1c(NC(=O)Cc2ccc(Cl)cc2)nc2ccccc21 | > 83 | 4.7 | 0.63 | 50 | 40 | > 50 | 79 | > 50 | – | – | –
2 | CCCn1c(NC(=O)Cc2ccc(Cl)cc2)nc2c(Br)cccc21 | – | 5.5 | – | – | – | > 50 | – | > 50 | 19 | 54 | 10
3 | CCCn1c(NC(=O)Cc2ccc(Cl)cc2)nc2cc(Cl)ccc21 | – | 5.3 | – | – | – | 7.94 | – | > 50 | 4.4 | 84 | 0.5
4 | C=CCc1c(NC(=O)Cc2ccc(Cl)cc2)ncc2ccccc12 | > 83 | 5.1 | – | – | – | > 50 | – | > 50 | > 83 | – | 20
